# Measurements published in ChEMBL document CHEMBL3286099, “Synthesized quercetin derivatives stimulate melanogenesis in B16 melanoma cells by influencing the expression of melanin biosynthesis proteins MITF and p38 MAPK” (Bioorg Med Chem, 2014).
# Assays:
# [1] = system: B16-F0; experiment: Intracellular melanogenesis-stimulating activity in mouse B16F0 cells at 250 uM after 72 hrs by spectrophotometry relative to control; format: functional
# [2] = system: B16-F0; experiment: Extracellular melanogenesis-stimulating activity in mouse B16F0 cells at 500 uM after 72 hrs by spectrophotometry relative to control; format: functional
# [3] = Cytotoxicity against mouse B16F0 cells assessed as cell viability at 125 uM after 72 hrs by MTT assay; format: cell-based; settings: read-out: Activity
# In short: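 B16-F0 murine melanoma cells in DMEM with 10% FBS, penicillin and streptomycin, at 37 °C and 5% CO₂. Seeded at 5.0 × 10⁴ cells/well, adhered 24 h, then exposed 72 h. MTT (5 mg/mL stock in PBS) added for 4 h at 37 °C, formazan taken up in isopropanol with 0.04 N HCl, A590 read. Viability given as % of DMSO control; experiments repeated twice.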
# [4] = system: B16-F0; experiment: Extracellular melanogenesis-stimulating activity in mouse B16F0 cells at 250 uM after 72 hrs by spectrophotometry relative to control; format: functional
# [5] = Cytotoxicity against mouse B16F0 cells assessed as cell viability at 250 uM after 72 hrs by MTT assay; format: cell-based; settings: read-out: Activity
# [6] = system: B16-F0; experiment: Extracellular melanogenesis-stimulating activity in mouse B16F0 cells at 125 uM after 72 hrs by spectrophotometry relative to control; format: functional
# In short: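 B16-F0 cells were seeded at 5.0 × 10⁴ cells/well, allowed to adhere for 24 h, then treated for 72 h. Culture medium was collected and its absorbance read at 510 nm as extracellular melanin. Results are % of DMSO-treated control; experiments repeated twice.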
# [7] = system: B16-F0; experiment: Intracellular melanogenesis-stimulating activity in mouse B16F0 cells at 500 uM after 72 hrs by spectrophotometry relative to control; format: functional
# [8] = Cytotoxicity against mouse B16F0 cells assessed as cell viability at 500 uM after 72 hrs by MTT assay; format: cell-based; settings: read-out: Activity
# [9] = system: B16-F0; experiment: Intracellular melanogenesis-stimulating activity in mouse B16F0 cells at 125 uM after 72 hrs by spectrophotometry relative to control; format: functional
# In short: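 After 72 h treatment of B16-F0 cells (5.0 × 10⁴ cells/well, 24 h adherence), cells were washed with PBS and lysed in 1 M NaOH at 100 °C for 30 min to solubilise melanin. Lysate absorbance was read at 405 nm as intracellular melanin, expressed as % of DMSO control; experiments repeated twice.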
compound,measurement,setting,value
Cn1c(=O)c2nc[nH]c2n(C)c1=O.O [THEOPHYLLINE],Activity,[1],131.7%
same,Activity,[2],204%
same,"viability at 72 h, 125 µM",[3],95.5%
same,Activity,[4],183.2%
same,"viability at 72 h, 250 µM",[5],94.4%
same,Activity,[6],170.7%
same,Activity,[7],166.8%
same,"viability at 72 h, 500 µM",[8],91.4%
same,Activity,[9],127.6%
